Test results taken from ChEMBL document CHEMBL5674883, “The Heterochromatin Landscape in Migrating Cells and the Importance of H3K27me3 for Associated Transcriptome Alterations” (Cells, 2018).

Experiments:
Format in all cases: cell-based
[1] = molecular target: T1, RNA polymerase II (Mus musculus) (UniProt P08775+Q8CFI7+P97760+A0A3Q4L2S8+Q80UW8+P61219+P62488+Q923G2+P60898+O08740+Q63871+P62876); test: Inhibition of RNA polymerase II in mouse B16-F1 migrating cells assessed as fold change in Phf20l1-RNA stability at 0.1 mM measured by […] analysis relative to control cells
[2] = molecular target: T1, RNA polymerase II (Mus musculus); test: Inhibition of RNA polymerase II in mouse B16-F1 migrating cells assessed as fold change in Med25-RNA stability at 0.1 mM measured by ChIP-seq analysis relative to control cells
[3] = molecular target: T1, RNA polymerase II (Mus musculus); test: Inhibition of RNA polymerase II in mouse B16-F1 migrating cells assessed as fold change in Dock10-RNA stability at 0.1 mM measured by ChIP-seq analysis relative to control cells
[4] = molecular target: T1, RNA polymerase II (Mus musculus); test: Inhibition of RNA polymerase II in mouse B16-F1 migrating cells assessed as fold change in Rpl7-RNA stability at 0.1 mM measured by […] analysis relative to control cells
[5] = molecular target: T1, RNA polymerase II (Mus musculus); test: Inhibition of RNA polymerase II in mouse B16-F1 migrating cells assessed as fold change in Rps15-RNA stability at 0.1 mM measured by […] analysis relative to control cells
[6] = molecular target: T1, RNA polymerase II (Mus musculus); test: Inhibition of RNA polymerase II in mouse B16-F1 migrating cells assessed as fold change in Ikzf4-RNA stability at 0.1 mM measured by ChIP-seq analysis relative to control cells
[7] = molecular target: T1, RNA polymerase II (Mus musculus); test: Inhibition of RNA polymerase II in mouse B16-F1 migrating cells assessed as fold change in Alg2-RNA stability at 0.1 mM measured by […] analysis relative to control cells
[8] = molecular target: T1, RNA polymerase II (Mus musculus); test: Inhibition of RNA polymerase II in mouse B16-F1 migrating cells assessed as fold change in Dnttip2-RNA stability at 0.1 mM measured by ChIP-seq analysis relative to control cells
In short: (§1)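 Mouse B16-F1 melanoma cells grown to confluence on fibronectin in DMEM/10% FCS at 37 °C, 7% CO2. Migration induced by multiple scratches and 3 h incubation; unscratched controls. DRB 0.1 mM added 3 h before lysis. RNA from poly A-selected mRNA was sequenced (RNA-seq, three replicates per DRB group). Fold change computed for DRB-treated migrating vs DRB-treated control cells; cutoffs fold change >1.3, FDR <0.05.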

[9] = molecular target: T1, RNA polymerase II (Mus musculus); test: Inhibition of RNA polymerase II in mouse B16-F1 migrating cells assessed as fold change in Dido1-RNA stability at 0.1 mM measured by […] analysis relative to control cells; in short: as §1
[10] = molecular target: T1, RNA polymerase II (Mus musculus); test: Inhibition of RNA polymerase II in mouse B16-F1 migrating cells assessed as fold change in Mapre3-RNA stability at 0.1 mM measured by ChIP-seq analysis relative to control cells
[11] = molecular target: Histone-lysine N-methyltransferase EZH2 (Mus musculus) (UniProt Q61188); test: Inhibition of EZH2 in mouse B16-F1 migrating cells assessed as fold change in H3K27me3-buffered regulated Rhbdf2-mRNA expression at 3 uM measured by […] analysis relative to control cells
Sequence of Histone-lysine N-methyltransferase EZH2 (Mus musculus) (Q61188 whole entry): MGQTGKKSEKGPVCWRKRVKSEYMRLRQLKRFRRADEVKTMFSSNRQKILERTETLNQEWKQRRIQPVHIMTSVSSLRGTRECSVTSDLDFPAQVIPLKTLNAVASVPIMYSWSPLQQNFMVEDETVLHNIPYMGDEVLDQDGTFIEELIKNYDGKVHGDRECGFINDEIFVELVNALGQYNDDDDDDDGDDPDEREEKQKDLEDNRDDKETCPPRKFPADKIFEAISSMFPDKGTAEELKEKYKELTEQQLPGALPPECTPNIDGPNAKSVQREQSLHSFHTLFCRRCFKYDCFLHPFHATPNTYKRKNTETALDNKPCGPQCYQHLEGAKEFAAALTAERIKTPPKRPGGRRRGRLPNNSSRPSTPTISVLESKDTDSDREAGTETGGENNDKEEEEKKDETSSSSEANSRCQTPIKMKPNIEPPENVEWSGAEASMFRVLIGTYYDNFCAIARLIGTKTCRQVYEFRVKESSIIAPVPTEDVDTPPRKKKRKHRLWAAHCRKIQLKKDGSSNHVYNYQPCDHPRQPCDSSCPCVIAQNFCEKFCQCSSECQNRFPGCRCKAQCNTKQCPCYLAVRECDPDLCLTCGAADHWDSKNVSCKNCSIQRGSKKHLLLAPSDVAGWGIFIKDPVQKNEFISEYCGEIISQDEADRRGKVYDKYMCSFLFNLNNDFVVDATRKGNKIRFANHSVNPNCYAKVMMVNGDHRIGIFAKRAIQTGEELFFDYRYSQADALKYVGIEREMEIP
In short: (§2)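 Confluent B16-F1 cells on fibronectin-coated plates, cultured at 37 °C and 7% CO2, were scratched at multiple sites to induce migration. They were then held 3 h in growth medium containing 3 µM GSK343, with the inhibitor added 3 h before lysis. Unscratched cells served as controls. Poly A mRNA was analysed by RNA-seq (n=3 GSK343, n=5 controls). Linear models removed batch effects, and buffered genes were those altered only under GSK343 (FDR <0.05, fold change >1.3).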

[12] = molecular target: Histone-lysine N-methyltransferase EZH2 (Mus musculus) (UniProt Q61188); test: Inhibition of EZH2 in mouse B16-F1 migrating cells assessed as fold change in H3K27me3-independent regulated Nr4a3-mRNA expression at 3 uM measured by ChIP-seq analysis relative to control cells
In short: (§3)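 Confluent B16-F1 cells on fibronectin-coated plates were scratched at multiple sites, washed once with DMEM and left to migrate 3 h in growth medium (37 °C, 7% CO2); unscratched cells served as control. GSK343 (3 µM) was added 3 h before lysis. Poly A mRNA was sequenced (RNA-seq), with 5 replicates for untreated and 3 for treated cells. Differential expression was called by linear model with batch correction, at FDR <0.05 and fold change ≥1.3.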

[13] = molecular target: Histone-lysine N-methyltransferase EZH2 (Mus musculus) (UniProt Q61188); test: Inhibition of EZH2 in mouse B16-F1 migrating cells assessed as fold change in H3K27me3-buffered regulated Synm-mRNA expression at 3 uM measured by […] analysis relative to control cells; in short: as §3
[14] = molecular target: Histone-lysine N-methyltransferase EZH2 (Mus musculus) (UniProt Q61188); test: Inhibition of EZH2 in mouse B16-F1 migrating cells assessed as fold change in H3K27me3-buffered regulated 1810032O08Rik-mRNA expression at 3 uM measured by […] analysis relative to control cells; in short: as §2
[15] = molecular target: Histone-lysine N-methyltransferase EZH2 (Mus musculus) (UniProt Q61188); test: Inhibition of EZH2 in mouse B16-F1 migrating cells assessed as fold change in H3K27me3-buffered regulated Ctxn1-mRNA expression at 3 uM measured by ChIP-seq analysis relative to control cells; in short: as §2
[16] = molecular target: Histone-lysine N-methyltransferase EZH2 (Mus musculus) (UniProt Q61188); test: Inhibition of EZH2 in mouse B16-F1 migrating cells assessed as fold change in H3K27me3-dependent regulated Gm43909-mRNA expression at 3 uM measured by […] analysis relative to control cells; in short: as §3
[17] = molecular target: Histone-lysine N-methyltransferase EZH2 (Mus musculus) (UniProt Q61188); test: Inhibition of EZH2 in mouse B16-F1 migrating cells assessed as fold change in H3K27me3-buffered regulated Mpp7-mRNA expression at 3 uM measured by […] analysis relative to control cells; in short: as §2
[18] = molecular target: Histone-lysine N-methyltransferase EZH2 (Mus musculus) (UniProt Q61188); test: Inhibition of EZH2 in mouse B16-F1 migrating cells assessed as fold change in H3K27me3-buffered regulated 4930503L19Rik-mRNA expression at 3 uM measured by […] analysis relative to control cells; in short: as §2
[19] = molecular target: Histone-lysine N-methyltransferase EZH2 (Mus musculus) (UniProt Q61188); test: Inhibition of EZH2 in mouse B16-F1 migrating cells assessed as fold change in H3K27me3-buffered regulated Ccdc18-mRNA expression at 3 uM measured by […] analysis relative to control cells; in short: as §2
[20] = molecular target: Histone-lysine N-methyltransferase EZH2 (Mus musculus) (UniProt Q61188); test: Inhibition of EZH2 in mouse B16-F1 migrating cells assessed as fold change in H3K27me3-buffered regulated Paxbp1-mRNA expression at 3 uM measured by […] analysis relative to control cells; in short: as §2
[21] = molecular target: Histone-lysine N-methyltransferase EZH2 (Mus musculus) (UniProt Q61188); test: Inhibition of EZH2 in mouse B16-F1 migrating cells assessed as fold change in H3K27me3-buffered regulated Slc39a14-mRNA expression at 3 uM measured by […] analysis relative to control cells; in short: as §3
[22] = molecular target: Histone-lysine N-methyltransferase EZH2 (Mus musculus) (UniProt Q61188); test: Inhibition of EZH2 in mouse B16-F1 migrating cells assessed as fold change in H3K27me3-buffered regulated Spag1-mRNA expression at 3 uM measured by […] analysis relative to control cells; in short: as §3
[23] = molecular target: Histone-lysine N-methyltransferase EZH2 (Mus musculus) (UniProt Q61188); test: Inhibition of EZH2 in mouse B16-F1 migrating cells assessed as fold change in H3K27me3-independent regulated Cep290-mRNA expression at 3 uM measured by […] analysis relative to control cells; in short: as §3
[24] = molecular target: Histone-lysine N-methyltransferase EZH2 (Mus musculus) (UniProt Q61188); test: Inhibition of EZH2 in mouse B16-F1 migrating cells assessed as fold change in H3K27me3-buffered regulated Gatd1-mRNA expression at 3 uM measured by ChIP-seq analysis relative to control cells; in short: as §2

What does the source list for `OC[C@H]1O[C@@H](n2cnc3cc(Cl)c(Cl)cc32)[C@H](O)[C@@H]1O`?
log2FC [1]: -0.65; log2FC [2]: 0.42; log2FC [3]: -0.68; log2FC [4]: 0.41; log2FC [5]: 0.53; log2FC [6]: 0.93; log2FC [7]: 0.52; log2FC [8]: -0.87; log2FC [9]: -0.53; log2FC [10]: 0.77

Which results are given for `CCCc1cc(C)[nH]c(=O)c1CNC(=O)c1cc(-c2ccnc(N3CCN(C)CC3)c2)cc2c1cnn2C(C)C`?
log2FC [11]: -0.57; log2FC [12]: 0.74; log2FC [13]: 1.06; log2FC [14]: -1.08; log2FC [15]: 0.43; log2FC [16]: -0.39; log2FC [17]: 0.51; log2FC [18]: -0.64; log2FC [19]: -0.87; log2FC [20]: -0.55; log2FC [21]: 0.46; log2FC [22]: -0.78; log2FC [23]: -0.62; log2FC [24]: -0.43
